Assay results from ChEMBL document CHEMBL1145212, “Fluorinated diaryl sulfides as serotonin transporter ligands: synthesis, structure-activity relationship study, and in vivo evaluation of fluorine-18-labeled compounds as PET imaging agents” (J Med Chem, 2005).

What was measured:
Type in all cases: cell-based
[1] = target: Sodium-dependent dopamine transporter (Homo sapiens, UniProt Q01959); test: In vitro displacement of [3H]GBR-12935 from human dopamine transporter expressed in HEK293 cells
How it was run: (§1)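 Competitive binding using cloned human transporters expressed in HEK-293 cells. NET was labelled with [³H]nisoxetine and DAT with [³H]GBR12935, following a previously published procedure.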

[2] = target: Sodium-dependent noradrenaline transporter (Homo sapiens, UniProt P23975); test: In vitro displacement of [3H]nisoxetine from human norepinephrine transporter expressed in HEK293 cells; how it was run: as §1
[3] = target: Sodium-dependent serotonin transporter (Homo sapiens, UniProt P31645); test: In vitro displacement of [3H]paroxetine from human serotonin transporter expressed in HEK293 cells
Sodium-dependent serotonin transporter, sequence (P31645 whole entry): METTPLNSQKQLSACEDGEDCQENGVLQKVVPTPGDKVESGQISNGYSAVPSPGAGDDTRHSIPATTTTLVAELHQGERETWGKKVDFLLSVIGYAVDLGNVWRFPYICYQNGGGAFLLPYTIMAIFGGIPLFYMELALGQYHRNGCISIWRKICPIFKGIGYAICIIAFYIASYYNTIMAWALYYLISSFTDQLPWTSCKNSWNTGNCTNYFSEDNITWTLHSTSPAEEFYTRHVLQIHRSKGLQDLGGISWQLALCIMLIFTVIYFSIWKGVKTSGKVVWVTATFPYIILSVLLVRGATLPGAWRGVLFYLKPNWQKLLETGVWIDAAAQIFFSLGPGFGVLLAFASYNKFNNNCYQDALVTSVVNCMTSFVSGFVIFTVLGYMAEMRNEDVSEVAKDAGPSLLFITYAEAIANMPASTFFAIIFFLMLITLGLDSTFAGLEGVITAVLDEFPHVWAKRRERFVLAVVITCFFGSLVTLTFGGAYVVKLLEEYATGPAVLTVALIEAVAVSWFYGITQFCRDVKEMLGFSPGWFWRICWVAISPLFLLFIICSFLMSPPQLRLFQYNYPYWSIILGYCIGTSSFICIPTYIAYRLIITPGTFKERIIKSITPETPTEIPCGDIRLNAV

Sodium-dependent dopamine transporter, sequence (Q01959 whole entry): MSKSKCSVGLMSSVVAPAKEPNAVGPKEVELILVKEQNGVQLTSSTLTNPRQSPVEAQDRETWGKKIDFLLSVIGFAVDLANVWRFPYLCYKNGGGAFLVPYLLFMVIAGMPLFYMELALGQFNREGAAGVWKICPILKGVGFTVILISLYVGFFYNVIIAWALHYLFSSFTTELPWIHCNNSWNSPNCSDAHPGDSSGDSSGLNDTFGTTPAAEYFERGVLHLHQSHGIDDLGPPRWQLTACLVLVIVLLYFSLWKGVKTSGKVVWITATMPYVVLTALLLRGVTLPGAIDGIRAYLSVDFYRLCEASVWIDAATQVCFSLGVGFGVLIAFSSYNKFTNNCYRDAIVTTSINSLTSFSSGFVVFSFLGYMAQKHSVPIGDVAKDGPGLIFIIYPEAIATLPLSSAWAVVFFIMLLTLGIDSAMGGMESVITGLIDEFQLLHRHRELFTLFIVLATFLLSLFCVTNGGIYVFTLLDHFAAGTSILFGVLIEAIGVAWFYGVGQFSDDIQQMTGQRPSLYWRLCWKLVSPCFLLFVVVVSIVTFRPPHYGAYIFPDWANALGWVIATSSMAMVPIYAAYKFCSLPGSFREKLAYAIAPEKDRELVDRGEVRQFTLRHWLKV
Sodium-dependent noradrenaline transporter, sequence (P23975 whole entry): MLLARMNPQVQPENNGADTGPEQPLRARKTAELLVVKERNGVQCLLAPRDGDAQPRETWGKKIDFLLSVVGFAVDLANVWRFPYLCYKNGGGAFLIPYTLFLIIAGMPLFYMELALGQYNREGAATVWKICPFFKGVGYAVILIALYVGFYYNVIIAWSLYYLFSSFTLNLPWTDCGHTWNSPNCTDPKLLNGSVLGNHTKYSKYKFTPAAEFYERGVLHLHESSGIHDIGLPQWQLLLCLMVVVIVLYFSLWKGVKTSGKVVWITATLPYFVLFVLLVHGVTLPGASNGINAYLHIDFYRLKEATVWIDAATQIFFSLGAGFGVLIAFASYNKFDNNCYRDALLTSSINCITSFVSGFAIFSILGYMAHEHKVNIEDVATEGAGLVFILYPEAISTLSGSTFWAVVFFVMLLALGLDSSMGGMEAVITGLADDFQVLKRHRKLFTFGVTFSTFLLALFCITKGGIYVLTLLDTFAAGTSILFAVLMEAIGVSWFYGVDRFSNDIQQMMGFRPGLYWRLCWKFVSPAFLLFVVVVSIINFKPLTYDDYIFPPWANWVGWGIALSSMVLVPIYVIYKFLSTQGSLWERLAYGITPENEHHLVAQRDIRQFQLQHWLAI

Row | Ki [1] [nM] | Ki [2] [nM] | Ki [3] [nM] | SMILES
1 | 5300 | 4440 | 30 | Cc1ccc(Sc2ccccc2CN)c(N)c1
2 | – | – | 1.12 | CN(C)Cc1ccccc1Sc1ccc(C#N)cc1N [DASB]
3 | – | – | 1.19 | Cc1ccc(Sc2ccccc2CN(C)C)c(N)c1
